# HGIII-sPLA2 inh: human group III sPLA2 inhibitors, primary screen, biochemical, QFRET, BODIPY PC-A2 liposome substrate | QFRET BODIPY PC-A2 liposome hydrolysis, fluorescence | inhibition, % at 12.2 µM | actives 0.56% (n = 370,000);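 active = inhibition above mean plus 3 SD of compounds lying within the high and low control bounds, cut at about 19% in these data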;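 note: 0% = median of test compound wells and 100% = no enzyme DMSO wells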
# Target sequence (Q9NZ20 whole entry, looked up): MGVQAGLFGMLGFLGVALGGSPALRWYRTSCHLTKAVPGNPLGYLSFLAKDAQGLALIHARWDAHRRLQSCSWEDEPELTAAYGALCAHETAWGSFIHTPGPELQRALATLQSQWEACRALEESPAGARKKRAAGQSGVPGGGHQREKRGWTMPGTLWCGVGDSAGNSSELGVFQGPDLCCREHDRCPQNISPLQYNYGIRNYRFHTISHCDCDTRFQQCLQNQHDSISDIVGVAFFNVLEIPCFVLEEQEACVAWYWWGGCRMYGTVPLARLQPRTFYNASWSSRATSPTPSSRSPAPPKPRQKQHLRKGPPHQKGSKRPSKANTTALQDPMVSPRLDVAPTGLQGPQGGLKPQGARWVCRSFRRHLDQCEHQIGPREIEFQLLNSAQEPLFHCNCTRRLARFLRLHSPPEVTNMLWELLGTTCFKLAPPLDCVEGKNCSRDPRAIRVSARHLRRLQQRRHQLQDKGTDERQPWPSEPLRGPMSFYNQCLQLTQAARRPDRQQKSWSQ
# Rev-erbA mod: modulators of Rev-erb alpha DNA binding, primary screen, biochemical, FITC-DNA, fluorescence polarization, uHTS; Nuclear receptor subfamily 1 group D member 1 (Homo sapiens), P20393; Rev-erbα–FITC-DNA binding, 90 min; activity, % at 10 µM; actives 0.79% (n = 370,000); AID 1259318, 2017;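 active = activity above about 14%, limit read from the data; passing the limit was not always enough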;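 note: 0% = DMSO wells with 35 nM protein and 100% = DMSO wells with 750 nM protein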
# MsrA inh: bovine MsrA enzyme inhibitors, primary screen, biochemical, absorbance, HTS; AID 651718, 2012; Methionine sulfoxide reductase A (Bos taurus); purified bovine MsrA, absorbance read-out; inhibition, % at 15.5 µM; actives 0.75% (n = 360,000); in the data active = inhibition above about 4.5%;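 note: 0% = vehicle wells with enzyme and 100% = reference inhibitor wells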
# MsrA act: bovine MsrA enzyme activators, primary screen, biochemical, absorbance, HTS; Methionine sulfoxide reductase A (Bos taurus); purified bovine MsrA, absorbance read-out; activation, % at 10.6 µM; actives 0.3% (n = 360,000); AID 602163, 2012; in the data active = activation above about 7.5%;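 note: 0% = vehicle and 100% = reference activator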
# ARFGAP1 inh: inhibitors of rat ARFGAP1 GAP activity, primary screen, biochemical, fluorescence polarization, GDP tracer | ADP-ribosylation factor GTPase-activating protein 1 (Rattus norvegicus), Q62848 | Arfgap1-stimulated ARF1 GTP hydrolysis, GDP FP detection | inhibition, % at 16.5 µM | actives 0.26% (n = 360,000) | AID 651572, 2012;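 active = inhibition above a per-plate limit, mean inhibition of low control wells plus 3 SD, cut at about 25% in these data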;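 note: 0% = DMSO wells with enzyme and 100% = wells lacking Arfgap1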
#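 Replicates: Single well per compound | Assay system: Truncated rat Arfgap1 GAP domain | Control set: No-Arfgap1 wells (100%) versus DMSO full-reaction wells (0%) | Times: Enzyme reaction 120 min at 25 °C after 20 min preincubation | Reagent: Human ARF1(Δ1-17)-GTP substrate | Measured by: Tracer-displacement fluorescence polarization with EDTA stop, 620/688 nm | Measure: Percent inhibition of Arfgap1-stimulated GTP hydrolysis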
# ASAP1 inh: inhibitors of human ASAP1 ArfGAP activity, primary screen, biochemical, fluorescence polarization | Arf-GAP with SH3 domain, ANK repeat and PH domain-containing protein 1 (Homo sapiens), … | ASAP1-stimulated ARF1 GTP hydrolysis, GDP FP detection | inhibition, % at 16.5 µM | actives 0.19% (n = 360,000) | AID 624377, 2012; in the data active = inhibition above about 25%;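 note: 0% = vehicle with enzyme and substrate and 100% = no enzyme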
# Active calls of the source: *; / = not tested or not shown. Rows were chosen to be rich in hits. Some 2.7% of all compounds tested hit in one or more screens of this group.
SMILES,HGIII-sPLA2 inh,Rev-erbA mod,MsrA inh,MsrA act,ARFGAP1 inh,ASAP1 inh
Cc1ccc(/C=N/n2c(C)n[nH]c2=S)o1,5,1,4.6*,0,-5,4
NS(=O)(=O)c1ccc(CCNC(=O)c2cc(-c3ccc(Br)cc3)nc3ccccc23)cc1,-6,17,0,-5,2,9
Oc1ccc(/C=N/n2c(-c3ccccc3)n[nH]c2=S)cc1Br,6,1,4.6*,1,4,9
O=C(CN1C(=O)N/C(=C\c2ccccc2OCc2ccc(C(=O)O)cc2)C1=O)Nc1ccc(F)cc1,-44,3,4.7*,-8,2,-3
COc1ccc(CCC(=O)Nc2c(-c3ccc(N(C)C)cc3)[nH][nH]c2=O)cc1,12,4,2,2,-3,49*
O=C(Nc1ccc2c(c1)CCO2)Nc1nnc([C@H]2C[C@H](O)[C@@H](CO)O2)s1,-7,0,-1,-1,-12,1
CC1Cc2nc(SCC(N)=O)n(C)c(=O)c2S1 (centres undefined),17,7,2,4,1,15
O=C(CSc1nc2ccccc2n1CCc1ccccc1)c1ccc(O)c(O)c1,24*,-35,1,-4,-6,-3
O=C(c1ccc(-c2nc3ccccc3s2)o1)N1CCN(c2ccccc2O)CC1,-13,-7,3,-2,5,0
N#Cc1c2c(c(Nc3ccc(F)cc3)n3c1nc1ccccc13)CCCC2,-6,-1,0,-3,-5,21
Cc1ccc2nc(-c3ccc(NC(=O)COCC(=O)O)cc3)sc2c1,-3,-9,4.5*,-5,-8,-3
CCS(=O)(=O)N1CCN(c2ccc([N+](=O)[O-])c(NC(C)c3ccccc3)c2)CC1 (centres undefined),0,4,7.3*,-4,-5,-5
COc1ccc(-c2nnc(-c3cccnc3)o2)cc1OC,0,-4,2,-1,1,-11
COc1cc2c(cc1OC)C1(Nc3c-2c(-c2ccccc2)nn3-c2ccccc2)C(=O)Nc2ccccc21 (centres undefined),0,-1,0,-3,21,-3
CCN(CC)CC(=O)Nc1cccc2c1C(=O)c1ccccc1C2=O,1,-1,1,-2,-5,-3
C(=C\c1ccco1)/c1ccc2ccccc2n1,1,-11,1,0,-8,0
O=c1c2ccccc2nc(/C=C/c2ccccc2)n1CCCO,-1,13,4.6*,-14,1,6
CC(C)CN1C(=O)C[C@]2(C(=O)N(C)c3ccc(NS(=O)(=O)C4CC4)cc32)C1c1ccccc1 (some centres undefined),3,7,/,/,/,/
COc1ccc(N2C(=O)CN=C2Nc2nc(C)cc(C)n2)cc1,-2,-3,4.5*,-1,-7,-8
O=c1ccc(-c2n[nH]c(=S)n2-c2ccc(F)c(Cl)c2)n[nH]1,7,9,2,2,4,8
COc1ccc(C[N+]2=C(N)NC3=C4CCCCC4n4c(=O)n(-c5ccccc5)c(=O)n4C3C2)c(OC)c1 (centres undefined),13,8,/,/,/,/
CCCCCCCCCCCCCC(=O)OC(C)C,/,4,/,/,/,/
CN(C)c1ccc(-c2sc(Nc3ccccc3)n[n+]2-c2ccc(F)cc2)cc1,2,1,1,0,-2,2
COC(=O)N1C[C@H](OC)[C@H]2C[C@@H]1c1ccccc1O2,1,-6,0,/,-2,0
Cc1cc(N=Nc2ccc(C)c(N=Nc3cc(C)c(N)cc3N)c2)c(N)cc1N,13,15,2,0,25*,16
SMILES,HGIII-sPLA2 inh,Rev-erbA mod,MsrA inh,MsrA act,ARFGAP1 inh,ASAP1 inh
O=C(N/N=C/c1ccc(O)cc1)c1cc(-c2ccc3c(c2)OCO3)n[nH]1,-11,3,2,-6,26*,25
CN1CCN(C2=CC3=CC(=C(C#N)C#N)CCC3CC2)CC1 (centres undefined),/,/,/,-4,/,/
NC(=S)N=Nc1c(O)[nH]c2ccc(F)cc12,11,-2,4.5*,-2,-1,3
OCC1OC(C(N=Nc2ccccc2)=NNc2ccccc2)C(O)C1O (centres undefined),20*,-1,1,/,11,7
Oc1c(N=Nc2ccc(F)cc2)ccc2ccccc12,5,6,2,-1,-1,-7
COc1cc(/C=C(\C#N)C(=O)c2ccc(O)c(O)c2)cc(I)c1O,-24,-8,4.6*,-8,-5,-18
COc1cccc(-c2sc3ccc(OC)cc3c2C#CC2(O)CCCCC2)c1,-27,3,4.7*,-5,-1,-2
COc1ccc(-c2ccc3c(=O)cc(-c4ccsc4)oc3c2)cn1,1,6,1,-6,36*,26*
O=[N+]([O-])c1cc([N+](=O)[O-])c(Oc2cccc(Cl)c2Cl)cc1NN1CCCCC1,-1,4,0,-2,4,-3
O=C(O)C(CO)N=Cc1c(O)c2ccccc2oc1=O (centres undefined),-9,-1,4.6*,-9,-7,-2
COc1cccc(/C=N/NC(=O)c2cnccn2)c1O,5,-3,3,0,10,13
COc1ccc(/C=N/NC(=S)NC2CCS(=O)(=O)C2)cc1OC (centres undefined),2,1,6.0*,-6,-12,-4
Cc1cc2nc3ccc(=[N+](C)C)cc-3sc2cc1N,/,-32,/,19*,/,/
